Experimental data: ChEMBL document CHEMBL3784919, “Design and synthesis of novel 5-aminosalicylate (5-ASA)-4-thiazolinone hybrid derivatives with promising antiproliferative activity” (Bioorg Med Chem Lett, 2016)

system: MCF7; assay: Antiproliferative activity against human MCF7 cells assessed as cell viability after 48 hrs by SRB assay; format: functional, cell-based; details: MCF7, 48 h

Q: For `COC(=O)c1cc(NC2=NC(=O)/C(=C/c3ccccc3O)S2)ccc1O`, which IC50 is on record?
A: Its IC50 is 500 nM.

Q: For `COC(=O)c1cc(NC2=NC(=O)/C(=C/c3ccc(C)cc3)S2)ccc1O`, which IC50 is on record?
A: Its IC50 is 410 nM.

Q: For `COC(=O)c1cc(NC2=NC(=O)/C(=C/c3ccc(Br)cc3)S2)ccc1O`, which IC50 is on record?
A: The IC50 was 70 nM.

Q: Which IC50 does the source give for `COC(=O)c1cc(NC2=NC(=O)/C(=C/c3ccc(N(C)C)cc3)S2)ccc1O` here?
A: The IC50 was 630 nM.

system: MCF7; assay: Antiproliferative activity against human MCF7 cells assessed as cell survival at 10 uM after 48 hrs by SRB assay; format: functional; details: MCF7, 48 h, read-out: Survival
Outline: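 Human breast cancer MCF-7 cells were exposed once to a single compound concentration for 48 h. Vehicle controls received DMSO, added as 0.1%. Survival was read by sulforhodamine B staining and expressed as percent of cells remaining relative to the DMSO control, set at 100%, with SD.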

Q: For `COC(=O)c1cc(NC2=NC(=O)/C(=C/c3ccc([N+](=O)[O-])cc3)S2)ccc1O`, which viability at 10 µM is on record?
A: Its viability at 10 µM is 73.9%.

Q: With `COC(=O)c1cc(NC2=NC(=O)/C(=C/c3cccc(Cl)c3)S2)ccc1O` as the molecule, how does the viability at 10 µM read?
A: Its viability at 10 µM is 65.9%.

Q: With `COC(=O)c1cc(NC2=NC(=O)/C(=C/c3ccc(O)cc3)S2)ccc1O` as the molecule, how does the viability at 10 µM read?
A: The viability at 10 µM was 93.5%.

Q: For `COC(=O)c1cc(NC2=NC(=O)/C(=C/c3ccccc3Cl)S2)ccc1O`, which viability at 10 µM is on record?
A: The viability at 10 µM was 85%.

Q: With `COC(=O)c1cc(NC2=NC(=O)/C(=C/c3ccccc3O)S2)ccc1O` as the molecule, how does the viability at 10 µM read?
A: Its viability at 10 µM is 16.5%.

Q: With `COC(=O)c1cc(NC2=NC(=O)/C(=C/c3ccc(F)cc3)S2)ccc1O` as the molecule, how does the viability at 10 µM read?
A: The viability at 10 µM was 86%.

Q: With `COC(=O)c1cc(NC2=NC(=O)/C(=C/c3ccc(Cl)cc3)S2)ccc1O` as the molecule, how does the viability at 10 µM read?
A: The viability at 10 µM was 28%.

Q: For `COC(=O)c1cc(NC2=NC(=O)/C(=C/c3cccc([N+](=O)[O-])c3)S2)ccc1O`, which viability at 10 µM is on record?
A: Its viability at 10 µM is 82.2%.

Q: Which viability at 10 µM does the source give for `COC(=O)c1cc(NC2=NC(=O)/C(=C/c3ccc(OC)c(OC)c3)S2)ccc1O` here?
A: Its viability at 10 µM is 26.6%.

Q: Which viability at 10 µM does the source give for `COC(=O)c1cc(NC2=NC(=O)/C(=C/c3ccc(C)cc3)S2)ccc1O` here?
A: The viability at 10 µM was 17.8%.

Q: For `COC(=O)c1cc(NC2=NC(=O)CS2)ccc1O`, which viability at 10 µM is on record?
A: The viability at 10 µM was 97%.

Q: Which viability at 10 µM does the source give for `COC(=O)c1cc(NC2=NC(=O)/C(=C/c3cc(OC)c(OC)c(OC)c3)S2)ccc1O` here?
A: The viability at 10 µM was 73.3%.

Q: Which viability at 10 µM does the source give for `COC(=O)c1cc(NC2=NC(=O)/C(=C/c3ccccc3)S2)ccc1O` here?
A: The viability at 10 µM was 67.8%.

Q: Which viability at 10 µM does the source give for `COC(=O)c1cc(NC2=NC(=O)/C(=C/c3ccccc3OC)S2)ccc1O` here?
A: Its viability at 10 µM is 70%.

Q: With `COC(=O)c1cc(NC2=NC(=O)/C(=C/c3ccc(Br)cc3)S2)ccc1O` as the molecule, how does the viability at 10 µM read?
A: Its viability at 10 µM is 19%.

Q: With `COC(=O)c1cc(NC2=NC(=O)/C(=C/c3ccc(N(C)C)cc3)S2)ccc1O` as the molecule, how does the viability at 10 µM read?
A: Its viability at 10 µM is 16.2%.

Q: Which viability at 10 µM does the source give for `COC(=O)c1cc(NC2=NC(=O)/C(=C/c3ccc4c(c3)OCO4)S2)ccc1O` here?
A: The viability at 10 µM was 28%.

Q: For `COC(=O)c1cc(NC2=NC(=O)/C(=C/c3cccc(Br)c3)S2)ccc1O`, which viability at 10 µM is on record?
A: The viability at 10 µM was 68%.

Q: Which viability at 10 µM does the source give for `COC(=O)c1cc(NC2=NC(=O)/C(=C/c3ccc(OC)cc3)S2)ccc1O` here?
A: Its viability at 10 µM is 26%.

Q: Which viability at 10 µM does the source give for `COc1cccc2c1C(=O)c1c(O)c3c(c(O)c1C2=O)C[C@@](O)(C(=O)CO)C[C@@H]3O[C@H]1C[C@H](N)[C@H](O)[C@H](C)O1` [DOXORUBICIN] here?
A: Its viability at 10 µM is 4%.

system: A549; assay: Antiproliferative activity against human A549 cells assessed as cell viability after 48 hrs by SRB assay; format: functional, cell-based; details: A549, 48 h

Q: For `COC(=O)c1cc(NC2=NC(=O)/C(=C/c3ccccc3O)S2)ccc1O`, which IC50 is on record?
A: Its IC50 is greater than 10000 nM.

Q: For `COC(=O)c1cc(NC2=NC(=O)/C(=C/c3ccc(C)cc3)S2)ccc1O`, which IC50 is on record?
A: Its IC50 is 2200 nM.

Q: Which IC50 does the source give for `COC(=O)c1cc(NC2=NC(=O)/C(=C/c3ccc(Br)cc3)S2)ccc1O` here?
A: The IC50 was 8300 nM.

Q: Which IC50 does the source give for `COC(=O)c1cc(NC2=NC(=O)/C(=C/c3ccc(N(C)C)cc3)S2)ccc1O` here?
A: Its IC50 is 2400 nM.

Q: Which IC50 does the source give for `COc1cccc2c1C(=O)c1c(O)c3c(c(O)c1C2=O)C[C@@](O)(C(=O)CO)C[C@@H]3O[C@H]1C[C@H](N)[C@H](O)[C@H](C)O1` [DOXORUBICIN] here?
A: The IC50 was 450 nM.

system: not listed separately; assay: Cytotoxicity against human F180 cells assessed as cell viability after 48 hrs by SRB assay; format: cell-based; details: F180, 48 h

Q: Which IC50 does the source give for `COC(=O)c1cc(NC2=NC(=O)/C(=C/c3ccccc3O)S2)ccc1O` here?
A: The IC50 was greater than 10000 nM.

Q: With `COC(=O)c1cc(NC2=NC(=O)/C(=C/c3ccc(C)cc3)S2)ccc1O` as the molecule, how does the IC50 read?
A: Its IC50 is 1050 nM.

Q: Which IC50 does the source give for `COC(=O)c1cc(NC2=NC(=O)/C(=C/c3ccc(Br)cc3)S2)ccc1O` here?
A: Its IC50 is 10000 nM.

Q: For `COC(=O)c1cc(NC2=NC(=O)/C(=C/c3ccc(N(C)C)cc3)S2)ccc1O`, which IC50 is on record?
A: The IC50 was 940 nM.

Q: With `COc1cccc2c1C(=O)c1c(O)c3c(c(O)c1C2=O)C[C@@](O)(C(=O)CO)C[C@@H]3O[C@H]1C[C@H](N)[C@H](O)[C@H](C)O1` [DOXORUBICIN] as the molecule, how does the IC50 read?
A: The IC50 was 350 nM.

system: HeLa; assay: Antiproliferative activity against human HeLa cells assessed as cell viability after 48 hrs by SRB assay; format: functional, cell-based; details: not given

Q: For `COC(=O)c1cc(NC2=NC(=O)/C(=C/c3ccccc3O)S2)ccc1O`, which IC50 is on record?
A: The IC50 was 1390 nM.

Q: With `COC(=O)c1cc(NC2=NC(=O)/C(=C/c3ccc(C)cc3)S2)ccc1O` as the molecule, how does the IC50 read?
A: The IC50 was 85 nM.

Q: Which IC50 does the source give for `COC(=O)c1cc(NC2=NC(=O)/C(=C/c3ccc(Br)cc3)S2)ccc1O` here?
A: The IC50 was 3480 nM.

Q: Which IC50 does the source give for `COC(=O)c1cc(NC2=NC(=O)/C(=C/c3ccc(N(C)C)cc3)S2)ccc1O` here?
A: Its IC50 is 180 nM.

Q: With `COc1cccc2c1C(=O)c1c(O)c3c(c(O)c1C2=O)C[C@@](O)(C(=O)CO)C[C@@H]3O[C@H]1C[C@H](N)[C@H](O)[C@H](C)O1` [DOXORUBICIN] as the molecule, how does the IC50 read?
A: Its IC50 is 100 nM.

system: not listed separately; assay: Ratio of compound IC50 to doxorubicin IC50 for human F180 cells; format: ADME, cell-based; details: read-out: Ratio IC50

Q: With `COC(=O)c1cc(NC2=NC(=O)/C(=C/c3ccc(Br)cc3)S2)ccc1O` as the molecule, how does the selectivity ratio read?
A: Its selectivity ratio is 28.

system: not listed separately; assay: Antiproliferative activity against human HCT116 cells assessed as cell viability after 48 hrs by SRB assay; format: functional, cell-based; details: HCT-116, 48 h

Q: With `COC(=O)c1cc(NC2=NC(=O)/C(=C/c3ccccc3O)S2)ccc1O` as the molecule, how does the IC50 read?
A: The IC50 was 3440 nM.

Q: For `COC(=O)c1cc(NC2=NC(=O)/C(=C/c3ccc(C)cc3)S2)ccc1O`, which IC50 is on record?
A: Its IC50 is 450 nM.

Q: For `COC(=O)c1cc(NC2=NC(=O)/C(=C/c3ccc(Br)cc3)S2)ccc1O`, which IC50 is on record?
A: The IC50 was 5580 nM.

Q: Which IC50 does the source give for `COC(=O)c1cc(NC2=NC(=O)/C(=C/c3ccc(N(C)C)cc3)S2)ccc1O` here?
A: The IC50 was 310 nM.

Q: With `COc1cccc2c1C(=O)c1c(O)c3c(c(O)c1C2=O)C[C@@](O)(C(=O)CO)C[C@@H]3O[C@H]1C[C@H](N)[C@H](O)[C@H](C)O1` [DOXORUBICIN] as the molecule, how does the IC50 read?
A: Its IC50 is 380 nM.
